Experimental findings from ChEMBL document CHEMBL1671773, “Benzoquinazoline derivatives as new agents affecting DNA processing” (Bioorg Med Chem, 2011) are described below.

The source made the active and inactive calls. The rule behind the calls is not given here.

In one assay the test system is HL-60. Briefly: Growth inhibition in human HL60 cells after 72 hrs by trypan blue assay. In kind it is functional, cell-based. The note with it: HL-60, 72 h. Summed up:
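HL-60 cells were grown in RPMI 1640 with 15% heat-inactivated FCS and antibiotics at 37 °C under 5% CO2. 4 × 10⁴ cells per well were seeded, and after 24 h test agents were added to complete medium for 72 h. Viability was read by trypan blue. IC50 is the concentration giving 50% reduction in cell number versus control cultures.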

The test system of assay [1] is HeLa. Nature of the assay: Growth inhibition in human HeLa cells after 72 hrs by trypan blue assay. In kind it is functional, cell-based. Summed up: (§1)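 HeLa (F-12 medium) and A431 (D-MEM) cells were grown with 10% heat-inactivated FCS and antibiotics at 37 °C under 5% CO2. 4 × 10⁴ cells per well were seeded for 24 h, then medium was replaced with fresh medium containing test agents for 72 h. Viability was read by trypan blue. IC50 is the concentration halving cell number versus control.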

The test system of a further assay is A-431. Nature of the assay: Growth inhibition in human A431 cells after 72 hrs by trypan blue assay. In kind it is functional, cell-based. To be noted: A-431, 72 h. The gist of the method:
as §1

For assay [2], the target named is DNA topoisomerase 2-alpha (Homo sapiens) (UniProt P11388). Nature of the assay: Inhibition of human recombinant topoisomerase 2-mediated relaxation of supercoiled pBR322 DNA upt0 100 uM after 60 mins by agarose gel electrophoresis. The gist of the method:
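Supercoiled pBR322 (0.25 µg) was incubated with 1 U topoisomerase II plus compounds for 60 min at 37 °C in 20 µL. The reaction was stopped with SDS stop buffer and 50 µg/mL proteinase K for 30 min at 37 °C. Products were run on a 1% agarose gel at room temperature, then stained with 1 µg/mL ethidium bromide and imaged under UV.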

Assay [3] deals with Nucleic Acid. Nature of the assay: Binding affinity to Salmon testes DNA assessed as drug-DNA complex formation at drug/DNA ratio 0.08 by linear flow dichroism method. In kind it is nucleic-acid assay. The note with it: Salmonidae.
Assay [4] deals with Nucleic Acid. Briefly: Binding affinity to Salmon testes DNA assessed as drug-DNA complex formation at drug/DNA ratio 0.16 by linear flow dichroism method. In kind it is nucleic-acid assay. The note with it: Salmonidae.
The test system of assay [5] is Nucleic Acid. Briefly: Stabilization of supercoiled pBR322 DNA-human recombinant topoisomerase 2 complex assessed as linear DNA formation at 8 uM after 60 mins. In kind it is nucleic-acid assay. The note with it: Escherichia coli.
The test system of assay [6] is Nucleic Acid. Nature of the assay: Stabilization of supercoiled pBR322 DNA-human recombinant topoisomerase 2 complex assessed as linear DNA formation at 10 to 100 uM after 60 mins. It is filed as nucleic-acid assay. The note with it: Escherichia coli.
The subject of assay [7] is Nucleic Acid. Nature of the assay: Induction of Escherichia coli supercoiled pBR322 DNA cleavage at 50 uM after 60mins by gel electrophoresis. It is filed as nucleic-acid assay.
The test system of assay [8] is Nucleic Acid. Briefly: Induction of Escherichia coli supercoiled pBR322 DNA cleavage after 60mins by gel electrophoresis. In kind it is nucleic-acid assay.
Assay [9] concerns HeLa. Briefly: Induction of apoptosis in human HeLa cells assessed as induction of DNA fragmentation at 200 uM after 24 hrs using ethidium bromide staining by agarose gel electrophoresis. In kind it is functional, cell-based. Summed up: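 HeLa cells (5 × 10⁵) were preincubated 24 h at 37 °C, then medium was replaced with fresh medium containing test agent; controls received solvent alone. After 24 h, nuclear DNA was extracted and dissolved in TE buffer (10 mM Tris pH 8, 1 mM EDTA). Fragmentation was examined on a 1% agarose gel.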

Sequence of DNA topoisomerase 2-alpha (Homo sapiens) (P11388 whole entry): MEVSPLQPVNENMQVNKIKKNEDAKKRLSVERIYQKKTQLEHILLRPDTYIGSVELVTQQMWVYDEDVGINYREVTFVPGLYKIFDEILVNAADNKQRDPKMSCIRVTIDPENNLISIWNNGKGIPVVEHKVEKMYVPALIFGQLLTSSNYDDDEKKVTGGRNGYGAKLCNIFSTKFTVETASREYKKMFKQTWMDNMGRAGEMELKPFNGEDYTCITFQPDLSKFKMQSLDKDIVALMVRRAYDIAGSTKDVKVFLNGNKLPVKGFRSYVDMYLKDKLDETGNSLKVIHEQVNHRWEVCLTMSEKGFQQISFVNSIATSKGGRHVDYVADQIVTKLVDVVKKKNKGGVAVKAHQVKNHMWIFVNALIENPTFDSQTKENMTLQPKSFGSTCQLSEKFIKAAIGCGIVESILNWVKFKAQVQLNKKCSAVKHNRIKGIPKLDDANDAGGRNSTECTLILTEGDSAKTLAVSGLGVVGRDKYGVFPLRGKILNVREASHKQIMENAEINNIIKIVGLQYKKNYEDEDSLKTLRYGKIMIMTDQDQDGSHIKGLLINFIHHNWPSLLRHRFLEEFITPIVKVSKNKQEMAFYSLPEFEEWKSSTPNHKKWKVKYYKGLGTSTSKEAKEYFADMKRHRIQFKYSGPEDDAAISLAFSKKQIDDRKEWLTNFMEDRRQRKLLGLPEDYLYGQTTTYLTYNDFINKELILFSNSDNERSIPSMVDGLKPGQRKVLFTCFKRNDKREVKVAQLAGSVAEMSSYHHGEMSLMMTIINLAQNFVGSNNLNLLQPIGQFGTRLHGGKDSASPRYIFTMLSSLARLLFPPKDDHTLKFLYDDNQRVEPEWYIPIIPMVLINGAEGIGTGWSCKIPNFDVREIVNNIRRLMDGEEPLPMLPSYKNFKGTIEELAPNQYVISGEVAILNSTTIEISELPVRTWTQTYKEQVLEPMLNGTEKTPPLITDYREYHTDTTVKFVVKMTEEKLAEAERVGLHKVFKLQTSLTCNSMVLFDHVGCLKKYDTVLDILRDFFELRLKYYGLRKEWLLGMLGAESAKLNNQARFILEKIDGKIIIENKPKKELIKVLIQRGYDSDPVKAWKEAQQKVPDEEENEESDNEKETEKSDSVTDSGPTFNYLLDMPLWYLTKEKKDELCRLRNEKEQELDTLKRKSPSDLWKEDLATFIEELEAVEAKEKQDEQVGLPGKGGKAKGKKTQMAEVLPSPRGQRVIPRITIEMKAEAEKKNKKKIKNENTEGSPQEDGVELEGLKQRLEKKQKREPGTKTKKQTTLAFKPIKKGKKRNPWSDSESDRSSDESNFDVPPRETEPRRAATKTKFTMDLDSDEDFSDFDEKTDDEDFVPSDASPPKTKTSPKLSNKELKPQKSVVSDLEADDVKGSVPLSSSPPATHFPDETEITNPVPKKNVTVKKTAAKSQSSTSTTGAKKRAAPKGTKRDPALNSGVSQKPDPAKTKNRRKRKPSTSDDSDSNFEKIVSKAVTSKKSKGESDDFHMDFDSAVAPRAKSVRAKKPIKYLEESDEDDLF

`CN(C)CCNc1ncnc2c1ccc1ccccc12`: the 50% inhibitory concentration (IC50) with HL-60 is 61.6 µM; in the assay on HeLa [1] it was > 100 µM; in the assay on A-431, 50.5 µM. Also, the inhibition result in assay [2] is “inactive”. Besides, the outcome in the assay with Nucleic Acid [3] and in the assay with Nucleic Acid [4] was Active.
In the case of `COc1cc(NS(C)(=O)=O)ccc1Nc1cc2cncnc2c2ccccc12`, the IC50 is 26.9 µM with HL-60, > 100 µM in the assay on HeLa [1] and > 100 µM in the assay with A-431.
On to `CS(=O)(=O)Nc1ccc(Nc2cc3cncnc3c3ccccc23)cc1`, for which the half-inhibitory concentration (IC50) is 26.5 µM in the assay with HL-60, > 100 µM with HeLa [1] and 57.7 µM with A-431.
With `Cc1c2ccncc2c(C)c2c1[nH]c1ccccc12` [ELLIPTECINE], the IC50 in the assay on HL-60 was found to be 0.64 µM; with HeLa [1], 0.31 µM; in the assay on A-431 it was 0.47 µM.
Regarding `COc1cc(NS(C)(=O)=O)ccc1Nc1cc2ncncc2c2ccccc12`, the IC50 with HL-60 is 30.7 µM; with HeLa [1], > 100 µM; in the assay on A-431 it was 77.7 µM.
With `COc1cc(NS(C)(=O)=O)ccc1Nc1c2ccccc2nc2ccccc12` [AMSACRINE], the values for the IC50 in the assay with HL-60, with HeLa [1] and in the assay with A-431 were 0.006 µM, 0.012 µM and 0.17 µM, respectively. In the assay with Nucleic Acid [5], the result was Active.
Take `CN(C)CCNc1cc2ncncc2c2ccccc12`: the outcome in the assay on Nucleic Acid [6], with Nucleic Acid [3] and with HeLa [9] was Active. The inhibition entry in the assay with Nucleic Acid [7] is “Dose-dependent effect”. Also, the IC50 with HL-60 stood at 4.3 µM; with HeLa [1], 23.2 µM; with A-431, 4.3 µM. Moreover, the inhibition result in the assay with Nucleic Acid [8] is “Active”.
As for `CN(C)CCNc1cc2cncnc2c2ccccc12`, the result in the assay on Nucleic Acid [6], in the assay with Nucleic Acid [3] and in the assay with HeLa [9] was Active. Further, in the assay on Nucleic Acid [7], the inhibition entry was “Dose-dependent effect”. For the same molecule, the 50% inhibitory concentration (IC50) with HL-60 came out at 10.8 µM; with HeLa [1], 15.7 µM; with A-431, 3.6 µM. For the same molecule, the inhibition result with Nucleic Acid [8] is “Active”.
On to `CS(=O)(=O)Nc1ccc(Nc2cc3ncncc3c3ccccc23)cc1`, for which the IC50 with HL-60, in the assay on HeLa [1] and in the assay with A-431 was > 100 µM each time.

The IC50 is the point on the concentration scale where inhibition reaches its midpoint.
